Experimental data published in the RNAGym collection of RNA variant scans (doi:10.1126/science.aae0568).
Variants at the floor of the assay were thinned out.

B1: tRNA (parent)
chain: GUUCCGUUGGCGUAAUGGUAACGCGUCUCCCUCCUAAGGAGAAGACUGCGGGUUCGAGUCCCGUACGGAACG

Variants of: B1
Assay: yeast fitness relative to wild type (ratio to wild type); higher = fitter; tRNA-Arg(CCU), competitive growth, 37 C, YPD
Outline: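 Variants of the tRNA-Arg(CCU) gene, chemically synthesised with a 3% per-site mutation rate at 69 sites, were placed at the native genomic locus in Saccharomyces cerevisiae. The pooled strains were competed in YPD at 37°C for 24 hours in six parallel replicates. Gene amplicons from the start population and from each end population were read by 100-nucleotide paired-end sequencing. Darwinian fitness relative to wild type came from changes in genotype frequencies; genotypes needed ≥ 100 starting reads, and estimates < 0.5 were set to 0.5.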

Variant | yeast fitness
GUUCCGUUGGCGUAAUGGGAACGCGUCUCCCUCCUAGGGAGAAGACUGCGGGUUCGAGUCCCGUACGGAACG | 0.76
GUUCCGUUGGCGUAAUGGCAACGCGUCUCCCGGCUAAGGAGAAGACUGCGGGUUCGAGUCCCGUACGGAACG | ≤ 0.5
GUUCCGUUGGCGUAAUGGGAACGCGUCUCCCUCCUAAGGAGUAGACUGCGGGUUUGAGUCCCGUACGGAACG | 0.692
GUUCCGUUGGCGUAAUGGGCACGCGCCUCCCUCCUAAGGAAAAGACUGCGGGUUCGAGUCCCAUAUGGAACG | ≤ 0.5
GUUCCGUUGGCGUAAUGGCAACGCGUCCCCCUCCUAAGGAGAAGACUCCGGGUUCGAGUCCCGUACGGACCG | ≤ 0.5
GUUCCGUUGGCGUAAUGGGAUCGCGUCUCCCUCCUAAGGAGAAGAUUGCGGGUUCGAGUCCCGUAUGGAACG | 0.532
GUUCCGUUGGCGUAAUGGGAACGCGUCUCCCUCCUAAGGAGACGACUGCGGGUUCGAGUCCCGUACGGAACG | 0.971
GUUCCGUUGGCGUAAUGGGUACGCGUCUCCCUCCUAAGGAGAAGACUGCGGAUUCGAGUCCCGUACGGAACG | 0.698
GUUCCGUUGGCGUAAUGGGUACGCGUGUCCCUCCUAAGGAGAAGACUGCGGGUUCGAAUCCCGUACGGAACG | 0.527
GUUCCGUUGGCGUAAUGGGAUCGCGUCUGCCUCCUAAGGAGAAGACUGCGGGUUCGAGUCCCGUACGGAACG | 0.62
GUUCCGUUGGCGUAAUGGGUACGCGACUCCCUCCUAACGAGAAGGGUGCAGGUUCCAGUCCCGUACGGAACG | ≤ 0.5
GUUCCGUUGGCGUAAUGGCAACGCGGCUCCCUCCUCAGGAGAAGACUGCGGGUUCGAGUCCCGUACGGAACG | ≤ 0.5
GUUCCGUUGGCGUAAUGGCAACGCGUCCGCCUCCUAAGGAGAAGACUGCGGGUUCGUGUCCCGUACGGAACG | ≤ 0.5
GUUCCGUUGGCGUAAUGGCAACGCGGCUCCCUCCUAAGGAGAAGACUGCGGGUUCGAGUCCCGUACGGAACG | 0.815
GUUCCGUUGGCGUAAUGGCAACGCGUCUCCCACCUAAGGAGAAGACUGCGGGUUCGAGUCCCGUACAGAACG | 0.65
GUUCCGUUGGCGUAAUGGCAACGCGUCUCCCCGUUAAGGAGAAGACUGCGGGUACGAGUCCCGUAUGGAACG | ≤ 0.5
GUUCCGUUGGCGUAAUGGGUACGCGUCUCCCUCCUAAGGAGAAGACUGCGGGUUCGAGUCCCGUACGGUACG | 0.86
GUUCCGUUGGCGUAAUGGCAACGCGUCCCCCUCCUAAGGAGAAGAUUGCGGGUUCGAGUCCCGUACGGAACG | 0.712
GUUCCGUUGGCGUAAUGGCAACGCGUCCCCCUCCUAAGGAGAAGAAUGCGGGUUCGAGUCCCGUACGGACCG | 0.545

Variant | yeast fitness
GUUCCGUUGGCGUAAUGGGAACGCGUCUCCCUCCUAAGGCGAAGACUGCGGGUUCGAGUCCCGUACGGAACG | 0.732
GUUCCGUUGGCGUAAUGGGAACGCGUCUCCCUCCUAAGGAGACGACUGCGGGUUCGAGUCCCUAACGGAACG | ≤ 0.5
GUUCCGUUGGCGUAAUGGGUACGCGUCUCUCUCCUAAGGAGAAGACUACGGGUUCGAGUCCCGUACGGAUCG | ≤ 0.5
GUUCCGUUGGCGUAAUGGGAACGCGUCUCCCUCCUAGGGAGAAGACUGCGGGUUCGAGUCCCGUAUGGAACG | 0.639
GUUCCGUUGGCGUAAUGGCAACGCGUCCCCCUCCUAAGGAGAAGACUGCGGGUUCGAGUCCCGUACGCAACG | 0.67
GUUCCGUUGGCGUAAUGGCAACGCGUCUCCCUCCUAAGGAGAAGACUGCGGGCUCGAGUCCCGUACGGAACG | 0.694
GUUCCGUUGGCGUAAUGGCAACGCGUCUCCCUCCUAAGGAGAAGACUGCGGGUACGAGUCCCGUACGGAACG | 0.559
GUUCCGUUGGCGUAAUGGCAACGCGUCUCCCUCCUAAGGAGAAGACUGCGGGUCCGAGUCCCGUACGGAACG | 0.879
GUUCCGUUGGCGUAAUGGGUACGCGUGUCCCUCCUAAGGAGAAGACUGCGGGUUCGAGUCCCGUACGGAACG | ≤ 0.5
GUUCCGUUGGCGUAAUGGGUACGCGUAUCCCUCCUAAGGAGAAGACUGCGGGUUCGAGUCCCGUACGGAACG | 0.587
GUUCCGUUGGCGUAAUGGCAACGCGUCUCCCACCUACGGAGAAGACUGCGGGUUGGAGUCCCGUACGGAACG | ≤ 0.5
GUUCCGUUGGCGUAAUGGGUACGCGUCUCCCUCCUAAGGAGAAGACUGCGGGAUCAAGUCCCGUUCGGAACG | ≤ 0.5
GUUCCGUUGGCGUAAUGGGAACGCGUCUCCCUCCUAAGGAGACGACUGCGGGCUGGAGUCCCGUACCGCACG | ≤ 0.5
GUUCCGUUGGCGUAAUGGGAGCGCGUCUCCCUCCUAAGGAGAAGACUGCGGGUUCGAGUCCCGUACGGAACG | 1.05
GUUCCGUUGGCGUAAUGGCAACGCGUCUCCCCCCUAAGGAGAAGACUGCGGGUUCGAGUCCCGUACGGAACG | 0.926
GUUCCGUUGGCGUAAUGGCAACGCGCCUCCCUCCUAAGGACAUGACUGCGGGUUCGGGUCCCGUACGGAACG | ≤ 0.5
GUUCCGUUGGCGUAAUGGGAACGCGUCUCCCUCCUAAGGAGCCGACUGCGGGUUCGAGUCCCGUACGGAACG | 0.951
GUUCCGUUGGCGUAAUGGGAACGCGUCUCCCUCCUAAGGGGAAGACUGCGGGUUGGAGUCCCGUCCGGAACG | ≤ 0.5
GUUCCGUUGGCGUAAUGGCAACGCGCCUCCCUCCUAAGGAGAAAACUGCGGGUUCGAGUCCCGUACGGAACG | 0.521
